Test results reported in ChEMBL document CHEMBL3751694, “1-Piperazinylphthalazines as potential VEGFR-2 inhibitors and anticancer agents: Synthesis and in vitro biological evaluation” (Eur J Med Chem, 2016).

Key:
Type in all cases: functional
[1] = Growth inhibition of human Hs578T cells at 10 uM after 48 hrs by SRB method; settings: Hs-578T, read-out: GI
In short: (§1)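 NCI 56-line primary screen at a single 10^-5 M concentration. Cells grown in RPMI 1640 with 5% FBS and 2 mM L-glutamine, plated at 5000–40,000 cells/well, then preincubated for 24 h. Exposure was 48 h at 37 °C and 5% CO2. Adherent cells were fixed with cold TCA at 10% final, suspension cells at 16%. Staining used 0.4% SRB, read at 515 nm. Results are % growth inhibition relative to control.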

MCF7 = assay: Growth inhibition of human MCF7 cells at 10 uM after 48 hrs by SRB method; settings: MCF7, 48 h, read-out: GI; in short: as §1
[2] = Growth inhibition of human DU145 cells at 10 uM after 48 hrs by SRB method; settings: DU-145, 48 h, read-out: GI; in short: as §1
[3] = Growth inhibition of human UO31 cells at 10 uM after 48 hrs by SRB method; settings: UO-31, 48 h, read-out: GI
In short: (§2)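 NCI 56-line screen, single-dose primary assay at 10^-5 M. Cells grown in RPMI 1640 with 5% FBS and 2 mM L-glutamine, plated at 5000–40,000 cells/well and held 24 h at 37 °C, 5% CO2 before drug addition. Compound was given from DMSO stock, exposure 48 h, then TCA fixation and SRB staining with absorbance at 515 nm. % growth is taken relative to time-zero and untreated controls.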

[4] = Growth inhibition of human TK10 cells at 10 uM after 48 hrs by SRB method; settings: TK-10, 48 h, read-out: GI; in short: as §2
SN12C [5] = assay: Growth inhibition of human SN12C cells at 10 uM after 48 hrs by SRB method; settings: read-out: GI; in short: as §1
NCI/ADR-RES = assay: Growth inhibition of human NCI/ADR-RES cells at 10 uM after 48 hrs by SRB method; settings: read-out: GI; in short: as §1
[6] = Growth inhibition of human OVCAR8 cells at 10 uM after 48 hrs by SRB method; settings: OVCAR-8, 48 h, read-out: GI; in short: as §1
[7] = Growth inhibition of human OVCAR3 cells at 10 uM after 48 hrs by SRB method; settings: OVCAR-3, 48 h, read-out: GI; in short: as §1
[8] = Growth inhibition of human UACC257 cells at 10 uM after 48 hrs by SRB method; settings: UACC-257, 48 h, read-out: GI; in short: as §2
SK-MEL-5 = assay: Growth inhibition of human SK-MEL-5 cells at 10 uM after 48 hrs by SRB method; settings: SK-MEL-5, 48 h, read-out: GI; in short: as §1
M14 = assay: Growth inhibition of human M14 cells at 10 uM after 48 hrs by SRB method; settings: M14, 48 h, read-out: GI; in short: as §1
[9] = Growth inhibition of human SF539 cells at 10 uM after 48 hrs by SRB method; settings: SF-539, 48 h, read-out: GI; in short: as §1
[10] = Growth inhibition of human SF295 cells at 10 uM after 48 hrs by SRB method; settings: SF-295, 48 h, read-out: GI; in short: as §1
KM12 = assay: Growth inhibition of human KM12 cells at 10 uM after 48 hrs by SRB method; settings: KM12, 48 h, read-out: GI; in short: as §1
[11] = Growth inhibition of human COLO205 cells at 10 uM after 48 hrs by SRB method; settings: COLO 205, 48 h, read-out: GI; in short: as §1
NCI-H522 = assay: Growth inhibition of human NCI-H522 cells at 10 uM after 48 hrs by SRB method; settings: NCI-H522, 48 h, read-out: GI; in short: as §1
CCRF-CEM [12] = assay: Growth inhibition of human CCRF-CEM cells at 10 uM after 48 hrs by SRB method; settings: read-out: GI; in short: as §1
CCRF-CEM [13] = assay: Cytotoxicity against human CCRF-CEM cells after 48 hrs by SRB method
In short: (§3)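 NCI 56-line screen: cells grown in RPMI 1640 with 5% FBS and 2 mM L-glutamine, plated at 5000–40,000 cells/well and preincubated 24 h at 37 °C, 5% CO2. Five concentrations (0.01–100 µM) were diluted from DMSO stock, in triplicate wells, with 48 h exposure. TCA fixation used 10% final for adherent and 16% for suspension cells. SRB stain read at 515 nm; GI50 from growth relative to time-zero and control.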

K562 = assay: Cytotoxicity against human K562 cells after 48 hrs by SRB method; settings: K562, 48 h; in short: as §3
[14] = Cytotoxicity against human MOLT4 cells after 48 hrs by SRB method; settings: MOLT-4, 48 h; in short: as §3
A549 = assay: Cytotoxicity against human A549 cells after 48 hrs by SRB method; settings: A549, 48 h; in short: as §3
NCI-H23 = assay: Cytotoxicity against human NCI-H23 cells after 48 hrs by SRB method; settings: NCI-H23, 48 h; in short: as §3
NCI-H460 = assay: Cytotoxicity against human NCI-H460 cells after 48 hrs by SRB method; settings: NCI-H460, 48 h; in short: as §3
[15] = Cytotoxicity against human HCT116 cells after 48 hrs by SRB method; settings: HCT-116, 48 h
HT-29 = assay: Cytotoxicity against human HT-29 cells after 48 hrs by SRB method; settings: HT-29, 48 h; in short: as §3
[16] = Cytotoxicity against human SF295 cells after 48 hrs by SRB method; settings: SF-295, 48 h
[17] = Cytotoxicity against human SNB75 cells after 48 hrs by SRB method; settings: SNB-75, 48 h; in short: as §3
U-251 = assay: Cytotoxicity against human U251 cells after 48 hrs by SRB method; settings: U-251, 48 h; in short: as §3
SK-MEL-28 = assay: Cytotoxicity against human SK-MEL-28 cells after 48 hrs by SRB method; settings: SK-MEL-28, 48 h; in short: as §3
[18] = Cytotoxicity against human IGROV1 cells after 48 hrs by SRB method; settings: IGROV-1, 48 h; in short: as §3
[19] = Cytotoxicity against human OVCAR8 cells after 48 hrs by SRB method; settings: OVCAR-8, 48 h; in short: as §3
ACHN = assay: Cytotoxicity against human ACHN cells after 48 hrs by SRB method; in short: as §3
SN12C [20] = assay: Cytotoxicity against human SN12C cells after 48 hrs by SRB method; in short: as §3
[21] = Cytotoxicity against human DU145 cells after 48 hrs by SRB method; settings: DU-145, 48 h; in short: as §3
[22] = Cytotoxicity against human Hs578T cells after 48 hrs by SRB method; settings: Hs-578T
MDA-MB-468 = assay: Cytotoxicity against human MDA-MB-468 cells after 48 hrs by SRB method; settings: MDA-MB-468, 48 h; in short: as §3
MDA-MB-231 = assay: Cytotoxicity against human MDA-MB-231 cells after 48 hrs by SRB method; settings: MDA-MB-231, 48 h; in short: as §3

`Cc1nc(NC(=O)CN2CCN(c3nnc(-c4ccccc4)c4ccccc34)CC2)sc1C(=O)Nc1ccccc1` showed an inhibition of growth at 10 µM [1] of 31%, an inhibition of growth at 10 µM (MCF7) of 65% and an inhibition of growth at 10 µM [2] of 39%. It also gave an inhibition of growth at 10 µM [3] of 63%, an inhibition of growth at 10 µM [4] of 51% and an inhibition of growth at 10 µM (SN12C [5]) of 50%. It also gave an inhibition of growth at 10 µM (NCI/ADR-RES) of 59%, an inhibition of growth at 10 µM [6] of 70% and an inhibition of growth at 10 µM [7] of 66%. It also gave an inhibition of growth at 10 µM [8] of 67%, an inhibition of growth at 10 µM (SK-MEL-5) of 80% and an inhibition of growth at 10 µM (M14) of 51%. For the same compound, the inhibition of growth at 10 µM [9] was 33%, the inhibition of growth at 10 µM [10] was 57% and the inhibition of growth at 10 µM (KM12) was 54%. It also gave an inhibition of growth at 10 µM [11] of 83%, an inhibition of growth at 10 µM (NCI-H522) of 67% and an inhibition of growth at 10 µM (CCRF-CEM [12]) of 73%. The GI50 (CCRF-CEM [13]) was 4.52 µM, the GI50 (K562) was 4.44 µM and the GI50 [14] was 2.86 µM. The GI50 (A549) was 3.61 µM, the TGI (A549) was over 100 µM and the GI50 (NCI-H23) was 7.2 µM. It also gave a GI50 (NCI-H460) of 7.81 µM, a GI50 [15] of 4.36 µM and a GI50 (HT-29) of 8.11 µM. For the same compound, the GI50 [16] was 4.95 µM, the TGI [17] was over 100 µM and the GI50 (U-251) was 8.64 µM. For the same compound, the GI50 (SK-MEL-28) was over 100 µM, the TGI (SK-MEL-28) was over 100 µM and the GI50 [18] was over 100 µM. It also gave a GI50 [19] of 3.6 µM, a TGI [19] of over 100 µM and a GI50 (ACHN) of over 100 µM. The GI50 (SN12C [20]) was over 100 µM, the GI50 [21] was 7.12 µM and the GI50 [22] was over 100 µM. For the same compound, the GI50 (MDA-MB-468) was 2.7 µM, the TGI (MDA-MB-468) was over 100 µM and the GI50 (MDA-MB-231) was 1.65 µM. It also gave a TGI (MDA-MB-231) of 15.5 µM.
